Measurements from ChEMBL document CHEMBL3259728, “Design, synthesis and biological evaluation of some novel substituted quinazolines as antitumor agents” (2014).

Tests used:
Format in all cases: functional
NCI-H460 [1] = assay: Growth inhibition of human NCI-H460 cells assessed as cell growth at 10^-7 M after 48 hrs by SRB assay; conditions: NCI-H460, 48 h, read-out: Activity
ACHN = assay: Growth inhibition of human ACHN cells assessed as cell growth at 10^-6 M after 48 hrs by SRB assay; conditions: read-out: Activity
In short: (§1)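 Five-dose NCI panel protocol. Each dose (10^-4 to 10^-8 M, 10-fold steps) was given as 48 h continuous exposure, and protein was measured by SRB staining. Percentage growth at each level is [(Ti−Tz)/(C−Tz)]×100, where Tz is time-zero absorbance and C is untreated control.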

[2] = Growth inhibition of human SF295 cells assessed as cell growth at 10^-4 M after 48 hrs by SRB assay; conditions: SF-295, 48 h, read-out: Activity
SF-539 = assay: Cytotoxicity against human SF539 cells after 48 hrs by SRB assay; conditions: SF-539, 48 h
In short: (§2)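 NCI 60-cell-line panel of human tumour lines from nine cancer types. Continuous 48 h exposure at five 10-fold dilutions from 10^-4 to 10^-8 M, with 5-FU as positive control. SRB protein stain read spectrophotometrically at time zero, untreated control and each concentration. GI50, TGI and LC50 were derived from the [(Ti−Tz)/(C−Tz)]×100 growth relations, and out-of-range values are given as > or < the tested limits.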

DU-145 = assay: Cytotoxicity against human DU145 cells after 48 hrs by SRB assay; conditions: DU-145, 48 h; in short: as §2
SW-620 = assay: Growth inhibition of human SW620 cells assessed as cell growth at 10^-5 M after 48 hrs by SRB assay; conditions: SW-620, 48 h, read-out: Activity
NCI-H460 [3] = assay: Growth inhibition of human NCI-H460 cells assessed as cell growth at 10^-4 M after 48 hrs by SRB assay; conditions: NCI-H460, 48 h, read-out: Activity
T47D = assay: Growth inhibition of human T47D cells assessed as cell growth at 10^-6 M after 48 hrs by SRB assay; conditions: read-out: Activity
RPMI-8226 = assay: Growth inhibition of human RPMI8226 cells assessed as cell growth at 10^-7 M after 48 hrs by SRB assay; conditions: RPMI-8226, 48 h, read-out: Activity
SK-MEL-5 = assay: Growth inhibition of human SK-MEL-5 cells assessed as cell growth at 10^-7 M after 48 hrs by SRB assay; conditions: SK-MEL-5, 48 h, read-out: Activity
A498 = assay: Growth inhibition of human A498 cells assessed as cell growth at 10^-7 M after 48 hrs by SRB assay; conditions: A498, 48 h, read-out: Activity; in short: as §1
PC-3 = assay: Growth inhibition of human PC3 cells assessed as cell growth at 10^-8 M after 48 hrs by SRB assay; conditions: PC-3, 48 h, read-out: Activity
M14 = assay: Growth inhibition of human M14 cells assessed as cell growth at 10^-5 M after 48 hrs by SRB assay; conditions: M14, 48 h, read-out: Activity
[4] = Growth inhibition of human OVCAR8 cells assessed as cell growth at 10^-6 M after 48 hrs by SRB assay; conditions: OVCAR-8, 48 h, read-out: Activity
IGROV-1 = assay: Growth inhibition of human IGROV1 cells assessed as cell growth at 10^-5 M after 48 hrs by SRB assay; conditions: IGROV-1, 48 h, read-out: Activity
SF-295 = assay: Cytotoxicity against human SF295 cells after 48 hrs by SRB assay; conditions: SF-295, 48 h; in short: as §2
[5] = Growth inhibition of human MOLT4 cells assessed as cell growth at 10^-4 M after 48 hrs by SRB assay; conditions: MOLT-4, 48 h, read-out: Activity
SNB-19 = assay: Growth inhibition of human SNB19 cells assessed as cell growth at 10^-7 M after 48 hrs by SRB assay; conditions: SNB-19, 48 h, read-out: Activity
[6] = Growth inhibition of human UACC62 cells assessed as cell growth at 10^-7 M after 48 hrs by SRB assay; conditions: UACC-62, 48 h, read-out: Activity
MDA-MB-468 [7] = assay: Cytotoxicity against human MDA-MB-468 cells after 48 hrs by SRB assay; conditions: MDA-MB-468, 48 h; in short: as §2
COLO 205 = assay: Growth inhibition of human COLO205 cells assessed as cell growth at 10^-8 M after 48 hrs by SRB assay; conditions: COLO 205, 48 h, read-out: Activity; in short: as §1
[8] = Growth inhibition of human OVCAR8 cells assessed as cell growth at 10^-5 M after 48 hrs by SRB assay; conditions: OVCAR-8, 48 h, read-out: Activity
[9] = Cytotoxicity against human OVCAR3 cells after 48 hrs by SRB assay; conditions: OVCAR-3, 48 h; in short: as §2
[10] = Growth inhibition of human SF539 cells assessed as cell growth at 10^-6 M after 48 hrs by SRB assay; conditions: SF-539, 48 h, read-out: Activity
[11] = Growth inhibition of human MOLT4 cells assessed as cell growth at 10^-8 M after 48 hrs by SRB assay; conditions: MOLT-4, 48 h, read-out: Activity
[12] = Growth inhibition of human UACC62 cells assessed as cell growth at 10^-6 M after 48 hrs by SRB assay; conditions: UACC-62, 48 h, read-out: Activity
CCRF-CEM = assay: Growth inhibition of human CCRF-CEM cells assessed as cell growth at 10^-6 M after 48 hrs by SRB assay; conditions: read-out: Activity; in short: as §1
MDA-MB-468 [13] = assay: Growth inhibition of human MDA-MB-468 cells assessed as cell growth at 10^-4 M after 48 hrs by SRB assay; conditions: MDA-MB-468, 48 h, read-out: Activity
K562 = assay: Growth inhibition of human K562 cells assessed as cell growth at 10^-4 M after 48 hrs by SRB assay; conditions: K562, 48 h, read-out: Activity
[14] = Growth inhibition of human LOXIMVI cells assessed as cell growth at 10^-4 M after 48 hrs by SRB assay; conditions: LOX IMVI, read-out: Activity
[15] = read-out: LC50 (the source's name)
[16] = read-out: pLC50 (the source's name) (converted)

Cc1ccc(-c2nc3ccc(Cl)cc3c(=O)n2/N=C/c2ccccc2)cc1
growth at 0.1 µM (NCI-H460 [1]): 99%
growth at 1 µM (ACHN): 40%
growth at 100 µM [2]: 18%
GI50 (SF-539; read-out: GI50): > 100 µM
CC50 (SF-539; [15]): > 100 µM
TGI (SF-539; read-out: TGI): > 100 µM
GI50 (SF-539; read-out: pGI50 (converted)): > 100 µM
CC50 (SF-539; [16]): > 100 µM
TGI (SF-539; read-out: pTGI): > 100 µM
GI50 (DU-145; read-out: GI50): 58.4 µM
CC50 (DU-145; [15]): > 100 µM
TGI (DU-145; read-out: TGI): > 100 µM
GI50 (DU-145; read-out: pGI50 (converted)): 58.9 µM
CC50 (DU-145; [16]): > 100 µM
TGI (DU-145; read-out: pTGI): > 100 µM
growth at 10 µM (SW-620): 67%
growth at 100 µM (NCI-H460 [3]): 24%
growth at 1 µM (T47D): 100%
growth at 0.1 µM (RPMI-8226): 94%
growth at 0.1 µM (SK-MEL-5): 92%
growth at 0.1 µM (A498): 85%
growth at 0.01 µM (PC-3): 92%
growth at 10 µM (M14): 60%
growth at 1 µM [4]: 89%
growth at 10 µM (IGROV-1): 34%
GI50 (SF-295; read-out: GI50): 4.73 µM
CC50 (SF-295; [15]): > 100 µM
TGI (SF-295; read-out: TGI): > 100 µM
GI50 (SF-295; read-out: pGI50 (converted)): 4.79 µM
CC50 (SF-295; [16]): > 100 µM
TGI (SF-295; read-out: pTGI): > 100 µM
growth at 100 µM [5]: 56%
growth at 0.1 µM (SNB-19): 93%
growth at 0.1 µM [6]: 88%
GI50 (MDA-MB-468 [7]; read-out: GI50): 57.6 µM
LC50 (MDA-MB-468 [7]; read-out: LC50): > 100 µM
TGI (MDA-MB-468 [7]; read-out: TGI): > 100 µM
GI50 (MDA-MB-468 [7]; read-out: pGI50 (converted)): 57.5 µM
LC50 (MDA-MB-468 [7]; read-out: pLC50 (converted)): > 100 µM
TGI (MDA-MB-468 [7]; read-out: pTGI): > 100 µM
growth at 0.01 µM (COLO 205): 103%
growth at 10 µM [8]: 30%
GI50 ([9]; read-out: GI50): 5.44 µM
CC50 [9, 15]: > 100 µM
TGI ([9]; read-out: TGI): > 100 µM
GI50 ([9]; read-out: pGI50 (converted)): 5.5 µM
CC50 [9, 16]: > 100 µM
TGI ([9]; read-out: pTGI): > 100 µM
growth at 1 µM [10]: 94%
growth at 0.01 µM [11]: 103%
growth at 1 µM [12]: 80%
growth at 1 µM (CCRF-CEM): 88%
growth at 100 µM (MDA-MB-468 [13]): 45%
growth at 100 µM (K562): 59%
growth at 100 µM [14]: 48%
